{"source": "ChEMBL document CHEMBL1138849", "about": "“5-substituted tetrazoles as bioisosteres of carboxylic acids. Bioisosterism and mechanistic studies on glutathione reductase inhibitors as antimalarials” (J Med Chem, 2004)", "key": {"[1]": {"compound": "N[C@@H](CCC(=O)N[C@@H](CSSC[C@H](NC(=O)CC[C@H](N)C(=O)O)C(=O)NCC(=O)O)C(=O)NCC(=O)O)C(=O)O", "test": "Inhibitory concentration against glutathione reductase (In presence of NADPH)", "details": "Plasmodium falciparum"}, "[2]": {"substrate": "CC1=CC(=O)c2ccccc2C1=O", "test": "Michaelis-Menten constant against Plasmodium falciparum glutathione reductase", "outline": "(§1)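 Recombinant human or P. falciparum GR run as a quinone reductase without GSSG. Mix: 100 mM phosphate pH 7.0, 200 mM KCl, 100 μM NADPH, 1% DMSO, enzyme, and naphthoquinone at 10 levels from 10 to 400 μM. NADPH oxidation read at 340 nm (ε 6.22 mM⁻¹ cm⁻¹). Steady-state rates fitted to Michaelis–Menten by nonlinear regression to give Km and Vmax; kcat and kcat/Km calculated.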"}, "[3]": {"substrate": "CC1=CC(=O)c2ccccc2C1=O", "test": "Michaelis-Menten constant against human glutathione reductase", "outline": "as §1"}}, "data": [{"protein": "Glutathione reductase (Plasmodium falciparum 3D7), O15770 (protein) MYKHRYFHFFFFFFFFLVSTKIIRSFTFLNNNTNLSNPVYFKKKANMVYDLIVIGGGSGGMAAARRAARHNAKVALVEKSRLGGTCVNVGCVPKKIMFNAASVHDILENSRHYGFDTKFSFNLPLLVERRDKYIQRLNNIYRQNLSKDKVDLYEGTASFLSENRILIKGTKDNNNKDNGPLNEEILEGRNILIAVGNKPVFPPVKGIENTISSDEFFNIKESKKIGIVGSGYIAVELINVIKRLGIDSYIFARGNRILRKFDESVINVLENDMKKNNINIVTFADVVEIKKVSDKNLSIHLSDGRIYEHFDHVIYCVGRSPDTENLNLEKLNVETNNNYIVVDENQRTSVNNIYAVGDCCMVKKSKEIEDLNLLKLYNEETYLNKKENVTEDIFYNVQLTPVAINAGRLLADRLFLKKTRKTNYKLIPTVIFSHPPIGTIGLSEEAAIQIYGKENVKIYESKFTNLFFSVYDIEPELKEKTYLKLVCVGKDELIKGLHIIGLNADEIVQGFAVALKMNATKKDFDETIPIHPTAAEEFLTLQPWMK", "values": [{"measurement": "Km", "setting": "[1]", "value": 115, "unit": "µM"}, {"measurement": "Km", "setting": "[2]", "value": 82.2, "unit": "µM"}]}, {"protein": "Glutathione reductase, mitochondrial (Homo sapiens), P00390 (protein) MALLPRALSAGAGPSWRRAARAFRGFLLLLPEPAALTRALSRAMACRQEPQPQGPPPAAGAVASYDYLVIGGGSGGLASARRAAELGARAAVVESHKLGGTCVNVGCVPKKVMWNTAVHSEFMHDHADYGFPSCEGKFNWRVIKEKRDAYVSRLNAIYQNNLTKSHIEIIRGHAAFTSDPKPTIEVSGKKYTAPHILIATGGMPSTPHESQIPGASLGITSDGFFQLEELPGRSVIVGAGYIAVEMAGILSALGSKTSLMIRHDKVLRSFDSMISTNCTEELENAGVEVLKFSQVKEVKKTLSGLEVSMVTAVPGRLPVMTMIPDVDCLLWAIGRVPNTKDLSLNKLGIQTDDKGHIIVDEFQNTNVKGIYAVGDVCGKALLTPVAIAAGRKLAHRLFEYKEDSKLDYNNIPTVVFSHPPIGTVGLTEDEAIHKYGIENVKTYSTSFTPMYHAVTKRKTKCVMKMVCANKEEKVVGIHMQGLGCDEMLQGFAVAVKMGATKADFDNTVAIHPTSSEELVTLR", "values": [{"measurement": "Km", "setting": "[3]", "value": 31.2, "unit": "µM"}]}]}
